Measurements: ChEMBL document CHEMBL3739344, “A novel class of negative allosteric modulators of NMDA receptor function” (Bioorg Med Chem Lett, 2015)
Converted amounts (≈) assume the structure as drawn. The source made the active and inactive calls. The rule behind the calls is not given here.

Key:
[1] = target: Glutamate NMDA receptor; Grin1/Grin2a (Rattus norvegicus, UniProt P35439+Q00959); assay: Negative allosteric modulation of rat GluN1a/GluN2A receptor expressed in Xenopus laevis oocytes assessed as suppression of 100 uM glutamate and 30 uM glycine glycine induced-current by voltage clamp recording method; type: cell-based
Summary of the method: (§1)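 Rat GluN1-1a cRNA co-injected with GluN2A, 2B, 2C or 2D cRNA into Xenopus oocytes; expression 1–3 days at 16–19 °C. Two-electrode voltage clamp. Currents evoked by 100 µM glutamate plus 30 µM glycine, alone and then with rising inhibitor concentrations. […] 4–17 oocytes from ≥2 frogs.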

[2] = target: Glutamate NMDA receptor; Grin1/Grin2b (Rattus norvegicus, UniProt P35439+Q00960); assay: Negative allosteric modulation of rat GluN1a/GluN2B receptor expressed in Xenopus laevis oocytes assessed as suppression of 100 uM glutamate and 30 uM glycine induced-current by voltage clamp recording method; type: cell-based; summary of the method: as §1
[3] = target: T1, Glutamate NMDA receptor; Grin1/Grin2b (Rattus norvegicus) (UniProt P35439+Q00960); assay: Noncompetitive negative allosteric modulation of rat GluN1a/GluN2B receptor expressed in Xenopus laevis oocytes assessed as suppression of 1000 uM glutamate and 30 uM glycine induced-current at 5 uM by voltage clamp recording method relative to control; type: cell-based
Summary of the method: (§2)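 Oocytes expressing GluN1 with GluN2A, 2B, 2C or 2D, two-electrode voltage clamp. Inhibition by 5 µM compound of currents evoked by 100 µM glutamate plus 30 µM glycine, compared with inhibition when glutamate was raised to 1000 µM or glycine to 300 µM. Mean ±SEM from 4–6 oocytes.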

[4] = target: Glutamate NMDA receptor; Grin1/Grin2c (Rattus norvegicus, UniProt P35439+Q00961); assay: Negative allosteric modulation of rat GluN1a/GluN2C receptor expressed in Xenopus laevis oocytes assessed as suppression of 100 uM glutamate and 30 uM glycine induced-current by voltage clamp recording method; type: cell-based; summary of the method: as §1
[5] = target: T2, Glutamate NMDA receptor; Grin1/Grin2c (Rattus norvegicus) (UniProt P35439+Q00961); assay: Noncompetitive negative allosteric modulation of rat GluN1a/GluN2C receptor expressed in Xenopus laevis oocytes assessed as suppression of 1000 uM glutamate and 30 uM glycine induced-current at 5 uM by voltage clamp recording method relative to control; type: cell-based; summary of the method: as §2
[6] = target: T2, Glutamate NMDA receptor; Grin1/Grin2c (Rattus norvegicus); assay: Noncompetitive negative allosteric modulation of rat GluN1a/GluN2C receptor expressed in Xenopus laevis oocytes assessed as suppression of 100 uM glutamate and 300 uM glycine induced-current at 5 uM by voltage clamp recording method relative to control; type: cell-based; summary of the method: as §2
Primary neuron = assay: Neuroprotective activity in rat primary hippocampal neurons assessed as 100 uM NMDA and 30 uM glycine induced LDH release in media at 30 uM after 20 to 24 hrs by spectrophotometric analysis; type: functional, cell-based
Summary of the method: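 Primary rat hippocampal neurons kept 7–10 days in vitro at 37 °C. Challenged for 1 h with Mg2+-free medium containing 100 µM NMDA plus 30 µM glycine, with or without […], then returned to normal medium. LDH activity in the supernatant read spectrophotometrically 20–24 h later and expressed relative to vehicle-treated cells. Triplicates from 6 independent experiments.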

[7] = target: T3, Ionotropic glutamate receptor NMDA 1/2D (Rattus norvegicus) (UniProt P35439+Q62645); assay: Noncompetitive negative allosteric modulation of rat GluN1a/GluN2D receptor expressed in Xenopus laevis oocytes assessed as suppression of 100 uM glutamate and 300 uM glycine induced-current at 5 uM by voltage clamp recording method relative to control; type: cell-based; summary of the method: as §2
[8] = target: T4, Glutamate NMDA receptor; Grin1/Grin2a (Rattus norvegicus) (UniProt P35439+Q00959); assay: Noncompetitive negative allosteric modulation of rat GluN1a/GluN2A receptor expressed in Xenopus laevis oocytes assessed as suppression of 1000 uM glutamate and 30 uM glycine induced-current at 5 uM by voltage clamp recording method relative to control; type: cell-based; summary of the method: as §2
[9] = target: T2, Glutamate NMDA receptor; Grin1/Grin2c (Rattus norvegicus); assay: (§3) Negative allosteric modulation of rat GluN1a/GluN2C receptor expressed in Xenopus laevis oocytes assessed as suppression of 100 uM glutamate and 30 uM glycine induced-current at -60 to +60 mV at 3 uM by voltage clamp recording method in absence of Mg2+; type: cell-based
Summary of the method: (§4)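 GluN1/GluN2C receptors in Xenopus oocytes, two-electrode voltage clamp in Mg2+-free solution. Currents evoked by maximally effective glutamate plus glycine, without and with 3 µM inhibitor, recorded at membrane potentials from −60 to +60 mV. Reversal potential taken from the current–voltage relationship (3rd-order polynomial fit). n = 5 oocytes, mean ±SEM.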

[10] = target: Glutamate NMDA receptor (Rattus norvegicus) (UniProt P35439+Q00959+Q00960+Q00961+Q62645+Q8VHN2+Q9R1M7); assay: Negative allosteric modulation of NMDA receptor in rat cerebellar granule cells assessed as suppression of 100 uM glutamate and 30 uM glycine induced-current at 30 uM cotreated with 100 uM NMDA and 50 uM glycine by patch clamp recording method
Summary of the method: (§5)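 Primary cerebellar granule cell cultures from P6–8 rats, whole-cell patch clamp at a holding potential of −70 mV. NMDA receptor currents evoked by 100 µM NMDA plus 30 µM glycine (50 µM glycine in the example trace), with the inhibitor co-applied at various concentrations. Steady-state inhibition averaged over n = 5 cells and fitted with the Hill equation.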

[11] = target: Ionotropic glutamate receptor NMDA 1/2D (Rattus norvegicus, UniProt P35439+Q62645); assay: Negative allosteric modulation of rat GluN1a/GluN2D receptor expressed in Xenopus laevis oocytes assessed as suppression of 100 uM glutamate and 30 uM glycine induced-current by voltage clamp recording method; type: cell-based; summary of the method: as §1
[12] = Solubility of compound in TEVC electrophysiological solution at 3.25 to 100 uM by nephelometric method; type: physicochemical
Summary of the method: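 Nephelometry measuring forward light scattering of each compound at 3.25–100 µM in TEVC recording solution. Maximum solubility taken as the intersection point of a linear segmental regression. Mean of n = 2 in quadruplicate.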

[13] = target: T3, Ionotropic glutamate receptor NMDA 1/2D (Rattus norvegicus); assay: Negative allosteric modulation of rat GluN1a/GluN2D receptor expressed in Xenopus laevis oocytes assessed as suppression of 100 uM glutamate and 30 uM glycine induced-current at saturating compound level by voltage clamp recording method; type: cell-based; summary of the method: as §1
[14] = target: T4, Glutamate NMDA receptor; Grin1/Grin2a (Rattus norvegicus); assay: Noncompetitive negative allosteric modulation of rat GluN1a/GluN2A receptor expressed in Xenopus laevis oocytes assessed as suppression of 100 uM glutamate and 300 uM glycine induced-current at 5 uM by voltage clamp recording method relative to control; type: cell-based; summary of the method: as §2
[15] = target: T2, Glutamate NMDA receptor; Grin1/Grin2c (Rattus norvegicus); assay: as §3, with “Voltage-independent negative” for “Negative”, “mean reverse potential” for “suppression”, “Mg2+ (Rvb=-13+/-0.6 mV)” for “Mg2+”; type: cell-based; summary of the method: as §4
[16] = target: T3, Ionotropic glutamate receptor NMDA 1/2D (Rattus norvegicus); assay: Noncompetitive negative allosteric modulation of rat GluN1a/GluN2D receptor expressed in Xenopus laevis oocytes assessed as suppression of 1000 uM glutamate and 30 uM glycine induced-current at 5 uM by voltage clamp recording method relative to control; type: cell-based; summary of the method: as §2
[17] = target: T4, Glutamate NMDA receptor; Grin1/Grin2a (Rattus norvegicus); assay: Negative allosteric modulation of rat GluN1a/GluN2A receptor expressed in Xenopus laevis oocytes assessed as suppression of 100 uM glutamate and 30 uM glycine induced-current at saturating compound level by voltage clamp recording method; type: cell-based; summary of the method: as §1
Glutamate NMDA receptor = assay: Negative allosteric modulation of NMDA receptor in rat cerebellar granule cells assessed as suppression of 100 uM glutamate and 30 uM glycine induced-current cotreated with 100 uM NMDA and 50 uM glycine by patch clamp recording method; summary of the method: as §5
[18] = target: T1, Glutamate NMDA receptor; Grin1/Grin2b (Rattus norvegicus); assay: Noncompetitive negative allosteric modulation of rat GluN1a/GluN2B receptor expressed in Xenopus laevis oocytes assessed as suppression of 100 uM glutamate and 300 uM glycine induced-current at 5 uM by voltage clamp recording method relative to control; type: cell-based; summary of the method: as §2
[19] = target: T1, Glutamate NMDA receptor; Grin1/Grin2b (Rattus norvegicus); assay: Negative allosteric modulation of rat GluN1a/GluN2B receptor expressed in Xenopus laevis oocytes assessed as suppression of 100 uM glutamate and 30 uM glycine induced-current at saturating compound level by voltage clamp recording method; type: cell-based; summary of the method: as §1
[20] = target: T2, Glutamate NMDA receptor; Grin1/Grin2c (Rattus norvegicus); assay: Negative allosteric modulation of rat GluN1a/GluN2C receptor expressed in Xenopus laevis oocytes assessed as suppression of 100 uM glutamate and 30 uM glycine induced-current at saturating compound level by voltage clamp recording method; type: cell-based; summary of the method: as §1

IC50 [1]: 900 nM
IC50 [2]: 2200 nM
inhibition [3]: Active
IC50 [4]: 700 nM
inhibition [5]: Active
inhibition [6]: Active
inhibition [7]: Active
inhibition [8]: Active
inhibition [9]: Active
inhibition [10]: Active
IC50 [11]: 400 nM
solubility kinetic [12]: 43 µM (≈ 17 µg/mL)
inhibition [13]: 76%
inhibition [14]: Active
Activity [15]: -11.9 mV
inhibition [16]: Active
inhibition [17]: 88%
IC50 (Glutamate NMDA receptor): 3400 nM
inhibition [18]: Active
inhibition [19]: 70%
inhibition [20]: 80%
SMILES: CCOC(=O)c1c(NC(=O)CC2SC(N)=NC2=O)sc2c1CCC(C)C2 (racemic)
Activity (Primary neuron): Active
